# Experiments:
# Settings in all cases: stereoisomer not certain
# UniProt Q8VGL0 = biological target: T1, UniProt Q8VGL0
# T1 sequence (whole entry): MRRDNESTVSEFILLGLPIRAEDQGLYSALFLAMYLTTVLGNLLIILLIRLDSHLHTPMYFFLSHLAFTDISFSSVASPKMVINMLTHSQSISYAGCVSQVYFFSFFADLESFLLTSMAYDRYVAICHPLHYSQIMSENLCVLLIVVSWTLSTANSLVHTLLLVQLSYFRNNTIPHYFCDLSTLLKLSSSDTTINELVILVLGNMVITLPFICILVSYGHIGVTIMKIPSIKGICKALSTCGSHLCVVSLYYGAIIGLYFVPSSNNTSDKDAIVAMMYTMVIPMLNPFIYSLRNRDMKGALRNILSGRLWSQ
# How it was run: (§1)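 Whether a receptor–molecule pair is responsive (active) rests on the original authors' judgment that its measured signal was statistically different from baseline. Pairs without that judgment are non-responsive (inactive). Sources used varied assay methods, commonly transient luciferase assays in mammalian cell lines.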
# UniProt Q8VGU3 = biological target: T2, UniProt Q8VGU3
# T2 sequence (whole entry): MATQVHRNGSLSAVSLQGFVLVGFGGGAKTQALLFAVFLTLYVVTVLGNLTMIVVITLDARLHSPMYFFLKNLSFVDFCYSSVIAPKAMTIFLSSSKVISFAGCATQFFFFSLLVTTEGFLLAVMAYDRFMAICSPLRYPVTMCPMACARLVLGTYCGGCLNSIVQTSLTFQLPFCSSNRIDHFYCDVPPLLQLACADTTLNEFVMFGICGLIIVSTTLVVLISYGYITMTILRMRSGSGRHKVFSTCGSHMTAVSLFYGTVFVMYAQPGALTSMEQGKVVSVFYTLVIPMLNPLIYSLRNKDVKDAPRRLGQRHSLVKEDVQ
# How it was run: as §1
# UniProt Q8VGV7 = biological target: T3, UniProt Q8VGV7
# T3 sequence (whole entry): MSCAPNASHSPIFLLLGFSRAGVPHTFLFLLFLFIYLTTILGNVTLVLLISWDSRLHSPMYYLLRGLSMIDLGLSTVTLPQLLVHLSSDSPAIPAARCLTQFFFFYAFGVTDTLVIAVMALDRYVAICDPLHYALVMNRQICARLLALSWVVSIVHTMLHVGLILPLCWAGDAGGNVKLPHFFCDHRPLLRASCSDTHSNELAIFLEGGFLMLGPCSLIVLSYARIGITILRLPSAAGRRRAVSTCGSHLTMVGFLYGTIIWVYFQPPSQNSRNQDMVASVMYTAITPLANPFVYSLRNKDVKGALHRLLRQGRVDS
# How it was run: as §1
# UniProt Q8VGX3 = biological target: T4, UniProt Q8VGX3
# T4 sequence (whole entry): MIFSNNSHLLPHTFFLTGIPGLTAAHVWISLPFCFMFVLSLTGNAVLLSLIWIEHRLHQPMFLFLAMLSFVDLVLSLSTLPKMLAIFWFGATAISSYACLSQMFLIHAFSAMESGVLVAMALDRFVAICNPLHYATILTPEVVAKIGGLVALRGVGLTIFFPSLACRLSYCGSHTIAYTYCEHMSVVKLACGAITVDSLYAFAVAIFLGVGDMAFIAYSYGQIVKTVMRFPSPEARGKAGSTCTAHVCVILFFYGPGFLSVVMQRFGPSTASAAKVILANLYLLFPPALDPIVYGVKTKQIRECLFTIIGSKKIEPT
# How it was run: as §1
# UniProt Q8VGX5 = biological target: T5, UniProt Q8VGX5
# T5 sequence (whole entry): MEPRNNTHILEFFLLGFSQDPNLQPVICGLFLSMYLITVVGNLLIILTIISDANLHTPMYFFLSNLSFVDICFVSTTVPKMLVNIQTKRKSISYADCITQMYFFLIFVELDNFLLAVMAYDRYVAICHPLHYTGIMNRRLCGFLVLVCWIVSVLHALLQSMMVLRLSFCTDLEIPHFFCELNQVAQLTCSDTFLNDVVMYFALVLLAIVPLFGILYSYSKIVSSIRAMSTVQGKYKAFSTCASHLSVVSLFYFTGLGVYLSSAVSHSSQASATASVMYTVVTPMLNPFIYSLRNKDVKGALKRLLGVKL
# How it was run: as §1
# UniProt Q8VGZ2 = biological target: T6, UniProt Q8VGZ2
# T6 sequence (whole entry): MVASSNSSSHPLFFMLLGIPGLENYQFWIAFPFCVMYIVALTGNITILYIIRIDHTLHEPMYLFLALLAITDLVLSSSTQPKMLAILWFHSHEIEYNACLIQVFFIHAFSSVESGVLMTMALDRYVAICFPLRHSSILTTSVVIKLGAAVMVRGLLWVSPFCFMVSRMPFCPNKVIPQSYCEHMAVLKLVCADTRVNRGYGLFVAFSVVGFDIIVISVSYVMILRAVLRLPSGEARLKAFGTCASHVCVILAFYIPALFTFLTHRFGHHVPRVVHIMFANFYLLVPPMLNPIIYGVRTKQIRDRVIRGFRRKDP
# How it was run: as §1
# UniProt Q8VGZ7 = biological target: T7, UniProt Q8VGZ7
# T7 sequence (whole entry): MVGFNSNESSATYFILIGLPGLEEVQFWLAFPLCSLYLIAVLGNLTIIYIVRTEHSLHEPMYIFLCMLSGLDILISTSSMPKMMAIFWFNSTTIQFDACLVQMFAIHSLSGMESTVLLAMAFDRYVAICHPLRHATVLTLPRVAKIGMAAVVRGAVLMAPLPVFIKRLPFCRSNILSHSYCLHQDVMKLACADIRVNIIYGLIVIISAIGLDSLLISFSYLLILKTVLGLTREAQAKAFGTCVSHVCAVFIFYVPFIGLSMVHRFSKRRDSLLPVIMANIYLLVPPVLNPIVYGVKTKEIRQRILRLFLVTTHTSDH
# How it was run: as §1
# UniProt Q8VH16 = biological target: T8, UniProt Q8VH16
# T8 sequence (whole entry): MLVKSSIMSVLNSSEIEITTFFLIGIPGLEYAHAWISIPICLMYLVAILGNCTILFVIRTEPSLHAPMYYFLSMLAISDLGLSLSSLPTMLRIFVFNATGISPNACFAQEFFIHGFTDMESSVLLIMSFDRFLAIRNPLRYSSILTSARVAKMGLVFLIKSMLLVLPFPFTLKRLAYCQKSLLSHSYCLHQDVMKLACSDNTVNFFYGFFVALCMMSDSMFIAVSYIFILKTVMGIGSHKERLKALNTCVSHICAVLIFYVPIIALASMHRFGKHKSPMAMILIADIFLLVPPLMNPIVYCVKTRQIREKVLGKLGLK
# How it was run: as §1
# UniProt Q8VH20 = biological target: T9, UniProt Q8VH20
# T9 sequence (whole entry): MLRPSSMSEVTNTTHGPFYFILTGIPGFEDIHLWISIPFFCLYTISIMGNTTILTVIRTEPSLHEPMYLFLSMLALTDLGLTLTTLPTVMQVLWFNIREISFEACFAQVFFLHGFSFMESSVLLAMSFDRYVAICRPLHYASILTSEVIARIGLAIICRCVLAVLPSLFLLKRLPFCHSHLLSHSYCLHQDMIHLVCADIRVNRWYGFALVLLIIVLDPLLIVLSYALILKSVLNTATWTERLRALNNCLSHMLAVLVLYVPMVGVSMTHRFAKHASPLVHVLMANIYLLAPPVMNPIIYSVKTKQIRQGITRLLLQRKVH
# How it was run: as §1
# UniProt Q8VGX8 = biological target: T10, UniProt Q8VGX8
# T10 sequence (whole entry): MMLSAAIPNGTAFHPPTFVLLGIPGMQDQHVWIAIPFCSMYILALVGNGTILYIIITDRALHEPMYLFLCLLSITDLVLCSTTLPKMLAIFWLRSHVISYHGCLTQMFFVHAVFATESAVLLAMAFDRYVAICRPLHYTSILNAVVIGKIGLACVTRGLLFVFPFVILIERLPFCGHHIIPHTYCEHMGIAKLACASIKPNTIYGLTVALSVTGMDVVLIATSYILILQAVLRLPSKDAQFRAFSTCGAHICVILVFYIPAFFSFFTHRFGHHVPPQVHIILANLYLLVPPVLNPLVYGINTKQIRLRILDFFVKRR
# How it was run: as §1
# UniProt Q8VH18 = biological target: UniProt Q8VH18
# How it was run: as §1
# 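Note: active if original authors judged signal statistically different from baseline.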
# Chain of UniProt Q8VH18 (Q8VH18 as listed by the source): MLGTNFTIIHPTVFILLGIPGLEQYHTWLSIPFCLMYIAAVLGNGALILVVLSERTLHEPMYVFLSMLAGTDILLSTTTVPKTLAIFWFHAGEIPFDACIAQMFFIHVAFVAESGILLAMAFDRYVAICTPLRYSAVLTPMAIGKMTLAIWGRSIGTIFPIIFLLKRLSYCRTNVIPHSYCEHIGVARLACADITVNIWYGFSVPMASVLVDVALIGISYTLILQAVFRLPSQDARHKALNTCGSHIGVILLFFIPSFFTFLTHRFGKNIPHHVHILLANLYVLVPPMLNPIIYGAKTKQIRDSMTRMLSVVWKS
Structure (SMILES),odorant receptor agonist call (UniProt Q8VGL0),odorant receptor agonist call (UniProt Q8VGU3),odorant receptor agonist call (UniProt Q8VGV7),odorant receptor agonist call (UniProt Q8VGX3),odorant receptor agonist call (UniProt Q8VGX5),odorant receptor agonist call (UniProt Q8VGZ2),odorant receptor agonist call (UniProt Q8VGZ7),odorant receptor agonist call (UniProt Q8VH16),odorant receptor agonist call (UniProt Q8VH20),odorant receptor agonist call (UniProt Q8VGX8),odorant receptor agonist call (UniProt Q8VH18)
C=C(C)C1CC=C(C=O)CC1 (stereo unspecified),inactive,inactive,inactive,inactive,inactive,inactive,inactive,inactive,inactive,–,–
O=C(O)CCCCCCCBr,–,–,–,–,–,–,–,–,–,active,active
